The text below walks through data of ChEMBL document CHEMBL1122648 (J Med Chem, 1984).

The test system of one experiment is CCRF-CEM. Nature of the experiment: In vitro cytotoxicity by its growth inhibitory activity against human leukemic lymphoblasts (CEM cells). It is filed as functional, cell-based. A digest of the protocol:
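Human leukemic lymphoblasts (CEM) counted after 48 h of drug exposure. Compounds dissolved in Me2SO (1 mg/mL), diluted 10-fold in Me2SO, then added to growth medium (final Me2SO 0.1%). Triplicate tubes per dose, averaged; IC50 reported.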

The target of a further experiment is T1, Dihydrofolate reductase (Bos taurus, UniProt P00376).
T1 sequence (P00376 whole entry): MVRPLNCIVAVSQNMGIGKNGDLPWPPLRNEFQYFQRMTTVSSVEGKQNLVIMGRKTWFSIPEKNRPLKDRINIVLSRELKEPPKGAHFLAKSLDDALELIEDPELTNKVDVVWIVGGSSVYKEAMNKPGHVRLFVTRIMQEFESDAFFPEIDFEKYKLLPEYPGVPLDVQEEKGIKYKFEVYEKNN
Nature of the experiment: In vitro ability to inhibit the Dihydrofolate reductase extracted from beef liver.

A short description of experiment [1]: Compound was evaluated for its inhibitory effect on thymidine [3H]dThd) incorporation into DNA of CEM/MTX cells in culture at conc. 10e-5. It is filed as functional, Homo sapiens. Further details: scale not given: the % may be the effect or the level left. Put shortly:
(§1)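 Log-phase CEM or CEM/MTX (transport-defective) cells, 2×10^5 per tube in serum-free EBSS, exposed to 10^-7–10^-4 M compound for 1 h at 37 °C under 5% CO2. Then pulsed 0.5 h with [3H]dThd or [3H]dUrd, washed in cold EBSS and lysed in SDS with tRNA carrier. DNA precipitated with cold 0.5 N HClO4; acid-insoluble counts given as % of untreated controls.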

Experiment [2] can be described thus: Compound was evaluated for its inhibitory effect on thymidine [3H]-dThd) incorporation into DNA of CEM/MTX cells in culture at conc. 10e-6. Format: functional, Homo sapiens. Set-up: scale not given: the % may be the effect or the level left. Put shortly: as §1
Experiment [3] in a line: Compound was evaluated for its inhibitory effect on thymidine ([3H]dThd) incorporation into DNA of CEM cells in at conc. 10e-7. Further details: scale not given: the % may be the effect or the level left. Format: functional, Homo sapiens, CCRF-CEM. Put shortly:
as §1

Experiment [4] can be described thus: Compound was evaluated for its inhibitory effect on thymidine ([3H]-dThd) incorporation into DNA of CEM cells in culture at conc. 10e-4. Format: functional, Homo sapiens, CCRF-CEM. Set-up: scale not given: the % may be the effect or the level left. Put shortly: as §1
Experiment [5] in a line: Compound was evaluated for its inhibitory effect on thymidine ([3H]dThd) incorporation into DNA of CEM cells in culture at conc. 10e-5. It is filed as functional, Homo sapiens, CCRF-CEM. Further details: scale not given: the % may be the effect or the level left. A digest of the protocol: as §1
Experiment [6] is described as follows: Compound was evaluated for its inhibitory effect on thymidine ([3H]dThd) incorporation into DNA of CEM cells in culture at conc. 10e-6. Format: functional, Homo sapiens, CCRF-CEM. Set-up: scale not given: the % may be the effect or the level left. Put shortly: as §1
Experiment [7] is described as follows: Compound was evaluated for its inhibitory effect on thymidine ([3H]-dThd) incorporation into DNA of CEM/MTX cells in at conc. 10e-7. It is filed as functional, Homo sapiens. Further details: scale not given: the % may be the effect or the level left. A digest of the protocol:
as §1

Experiment [8] in a line: Compound was evaluated for its inhibitory effect on thymidine ([3H]dThd) incorporation into DNA of CEM/MTX cells in culture at conc. 10e-4. Format: functional, Homo sapiens. Set-up: scale not given: the % may be the effect or the level left. A digest of the protocol:
as §1

Experiment [9] can be described thus: Compound was evaluated for its inhibitory effect on deoxyuridine ([3H]dUrd ) incorporation into DNA of CEM cells in culture at conc. 10e-7. It is filed as functional, Homo sapiens, CCRF-CEM. Further details: scale not given: the % may be the effect or the level left. A digest of the protocol: as §1
Experiment [10] in a line: Compound was evaluated for its inhibitory effect on deoxyuridine ([3H]dUrd ) incorporation into DNA of CEM/MTX cells in culture at conc. 10e-7. Format: functional, Homo sapiens. Further details: scale not given: the % may be the effect or the level left. Put shortly: as §1
Experiment [11] can be described thus: Compound was evaluated for its inhibitory effect on deoxyuridine ([3H]-dUrd) incorporation into DNA of CEM cells in at conc. 10e-6. Format: functional, Homo sapiens, CCRF-CEM. Further details: scale not given: the % may be the effect or the level left. A digest of the protocol: as §1
Experiment [12] can be described thus: Compound was evaluated for its inhibitory effect on deoxyuridine ([3H]dUrd) incorporation into DNA of CEM cells in culture at conc. 10e-4. Further details: scale not given: the % may be the effect or the level left. Format: functional, Homo sapiens, CCRF-CEM. A digest of the protocol:
as §1

Experiment [13] in a line: Compound was evaluated for its inhibitory effect on deoxyuridine ([3H]dUrd) incorporation into DNA of CEM cells in culture at conc. 10e-5. Set-up: scale not given: the % may be the effect or the level left. Format: functional, Homo sapiens, CCRF-CEM. Put shortly:
as §1

Experiment [14] in a line: Compound was evaluated for its inhibitory effect on deoxyuridine ([3H]dUrd) incorporation into DNA of CEM/MTX cells in culture at conc. 10e-4. Set-up: scale not given: the % may be the effect or the level left. It is filed as functional, Homo sapiens. Put shortly: as §1
The nature of experiment [15]: Compound was evaluated for its inhibitory effect on deoxyuridine ([3H]dUrd) incorporation into DNA of CEM/MTX cells in culture at conc. 10e-5. Set-up: scale not given: the % may be the effect or the level left. Format: functional, Homo sapiens. A digest of the protocol:
as §1

The nature of experiment [16]: Compound was evaluated for its inhibitory effect on deoxyuridine ([3H]dUrd) incorporation into DNA of CEM/MTX cells in culture at conc. 10e-6. It is filed as functional, Homo sapiens. Set-up: scale not given: the % may be the effect or the level left. Put shortly: as §1

Take `CCCCCCCCCCCCCCCCOC(=O)C(CCC(=O)O)NC(=O)c1ccc(N(C)Cc2cnc3nc(N)nc(N)c3n2)cc1` (stereo not drawn): the IC50 in the experiment with CCRF-CEM turned out to be 0.25 µM; against Dihydrofolate reductase it was 1.2 µM.

As for `CCCCCCCCOC(=O)CCC(NC(=O)c1ccc(N(C)Cc2cnc3nc(N)nc(N)c3n2)cc1)C(=O)O` (stereo not drawn), the IC50 in the experiment with CCRF-CEM stood at 0.92 µM; on Dihydrofolate reductase it was 0.0054 µM.

With `CCCCCCCCCCCCCCCCOC(=O)CCC(NC(=O)c1ccc(N(C)Cc2cnc3nc(N)nc(N)c3n2)cc1)C(=O)O` (stereo not drawn), the Control in [1] is on record as 15%; in experiment [2], 108%; in [3] it was 92%; in [4], 17%; in [5], 25%; in experiment [6] it was 67%. The Control in experiment [7] is reported as 81%; in [8], 8%; in [9] it was 117%; in [10], 95%; in experiment [11], 64%; in experiment [12], 7%. The Control in experiment [13] was 14%; in [14], 2%; in experiment [15], 55%; in experiment [16] it was 103%. For the same compound, the results for the IC50 in the experiment on CCRF-CEM and at Dihydrofolate reductase were 0.11 µM and 0.037 µM, respectively.

With `CCCCOC(=O)CCC(NC(=O)c1ccc(N(C)Cc2cnc3nc(N)nc(N)c3n2)cc1)C(=O)O` (stereo not drawn), the IC50 with CCRF-CEM stood at 0.78 µM; against Dihydrofolate reductase, 0.0054 µM.

Turning to `CCCCCCCCCCCCOC(=O)CCC(NC(=O)c1ccc(N(C)Cc2cnc3nc(N)nc(N)c3n2)cc1)C(=O)O` (stereo not drawn), the IC50 with CCRF-CEM stood at 0.37 µM; on Dihydrofolate reductase, 0.034 µM.

For `CCCCOC(=O)C(CCC(=O)O)NC(=O)c1ccc(N(C)Cc2cnc3nc(N)nc(N)c3n2)cc1` (stereo not drawn), the IC50 in the experiment with CCRF-CEM was found to be 2 µM; against Dihydrofolate reductase, 0.056 µM.

With `CN(Cc1cnc2nc(N)nc(N)c2n1)c1ccc(C(=O)N[C@@H](CCC(=O)O)C(=O)O)cc1` [METHOTREXATE], in the experiment on CCRF-CEM, the IC50 came out at 0.025 µM.

Take `CCCCCCCCCCCCOC(=O)C(CCC(=O)O)NC(=O)c1ccc(N(C)Cc2cnc3nc(N)nc(N)c3n2)cc1` (stereo not drawn): the IC50 in the experiment on CCRF-CEM amounted to 2.1 µM; on Dihydrofolate reductase, 0.44 µM.

As for `CCCCCCCCOC(=O)C(CCC(=O)O)NC(=O)c1ccc(N(C)Cc2cnc3nc(N)nc(N)c3n2)cc1` (stereo not drawn), the IC50 in the experiment on CCRF-CEM amounted to 3 µM; at Dihydrofolate reductase it was 0.36 µM.
